Source: ChEMBL document CHEMBL1152870, “Design and synthesis of novel dihydroquinoline-3-carboxylic acids as HIV-1 integrase inhibitors” (Bioorg Med Chem, 2009)

Key:
[1] = target: T1, Human immunodeficiency virus type 1 integrase (Human immunodeficiency virus 1, UniProt Q7ZJM1); assay: Inhibition of HIV1 integrase strand transfer activity by PAGE
HCT-116 [2] = assay: Cytotoxicity against p53 deficient human HCT116 cells after 72 hrs by MTT assay; type: functional; conditions: HCT-116, 72 h
Procedure, shortened: (§1)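 HCT116 p53+/+ or p53−/− cells grown as monolayers in RPMI 1640 with 10% FBS and 2 mmol/L L-glutamine at 37 °C, 5% CO2, and used in exponential growth. Cells were seeded, allowed to attach, then exposed continuously to drug for 72 h. DMSO stocks were diluted in medium. MTT (0.5 mg/mL final) was added for 4 h at 37 °C and read at 570 nm. Triplicates; IC50 from log concentration versus % cells killed.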

HCT-116 [3] = assay: Cytotoxicity against human HCT116 cells expressing p53 after 72 hrs by MTT assay; type: functional; conditions: HCT-116, 72 h; procedure, shortened: as §1
[4] = target: T1, Human immunodeficiency virus type 1 integrase; assay: Inhibition of HIV1 integrase 3' processing activity by PAGE

T1 sequence (Q7ZJM1 whole entry): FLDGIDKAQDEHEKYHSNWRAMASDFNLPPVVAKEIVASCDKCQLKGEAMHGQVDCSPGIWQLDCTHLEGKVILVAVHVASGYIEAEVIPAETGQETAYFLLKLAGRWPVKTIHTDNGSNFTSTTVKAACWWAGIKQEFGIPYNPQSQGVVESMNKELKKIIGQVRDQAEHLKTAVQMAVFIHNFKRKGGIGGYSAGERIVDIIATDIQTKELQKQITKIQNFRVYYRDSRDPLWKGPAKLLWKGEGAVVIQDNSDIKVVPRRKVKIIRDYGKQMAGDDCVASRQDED

Structure (SMILES)	IC50 [1]	IC50 [4]	CC50 (HCT-116 [2])	CC50 (HCT-116 [3])
CCOC(=O)c1c(O)c2cc(OC)ccc2n(C)c1=O	> 1000 µM	> 1000 µM	> 10 µM	> 10 µM
CCCCCn1c(=O)c(C(=O)Nc2cc([N+](=O)[O-])ccc2O)c(O)c2ccccc21	9 µM	9 µM	> 10 µM	> 10 µM
COc1ccc2c(c1)c(O)c(C(=O)O)c(=O)n2C	320 µM	580 µM	> 10 µM	> 10 µM
Cn1c(=O)c(C(=O)O)c(O)c2cc(Oc3ccccc3)ccc21	14 µM	34 µM	> 10 µM	> 10 µM
CCOC(=O)c1c(O)c2cc(Cc3ccc(F)cc3)ccc2n(C)c1=O	220 µM	800 µM	> 10 µM	> 10 µM
O=C(O)C(=O)CC(=O)c1cccn1Cc1ccc(F)cc1	–	–	> 10 µM	> 10 µM
CCOC(=O)c1c(O)c2cc(Cc3ccccc3)ccc2n(C)c1=O	110 µM	275 µM	> 10 µM	> 10 µM

The next lines start with results.

IC50 [1]	IC50 [4]	Structure (SMILES)	CC50 (HCT-116 [2])	CC50 (HCT-116 [3])
6 µM	45 µM	Cn1c(=O)c(C(=O)O)c(O)c2cc(Cc3ccccc3)ccc21	> 10 µM	> 10 µM
0.9 µM	23 µM	Cn1c(=O)c(C(=O)O)c(O)c2cc(Cc3ccc(F)cc3)ccc21	> 10 µM	> 10 µM
5 µM	92 µM	CCCCCn1c(=O)c(C(=O)O)c(O)c2cc(Cc3ccc(F)cc3)ccc21	> 10 µM	> 10 µM
